From ChEMBL document CHEMBL1126777, “Mono- and bis(aminomethyl)phenylacetic acid esters as short-acting antiarrhythmic agents. 2” (J Med Chem, 1993)

Assays:
Cavia porcellus [1] = species: Cavia porcellus; experiment: Dose required to convert acetylstrophanthidin-induced arrhythmia in guinea pig right atria to normal sinus rhythm (number of tissues converted to NSR/number of tissues tested=3/5); assay type: functional
[2] = In vitro determination of human blood elimination half-life; assay type: ADME; conditions: whole blood
Cavia porcellus [3] = species: Cavia porcellus; experiment: Dose required to convert acetylstrophanthidin-induced arrhythmia in guinea pig right atria to normal sinus rhythm (number of tissues converted to NSR/number of tissues tested=4/4); assay type: functional
Cavia porcellus [4] = species: Cavia porcellus; experiment: Dose required to convert acetylstrophanthidin-induced arrhythmia in guinea pig right atria to normal sinus rhythm (number of tissues converted to NSR/number of tissues tested=3/3); assay type: functional
Cavia porcellus [5] = species: Cavia porcellus; experiment: Dose required to convert acetylstrophanthidin-induced arrhythmia in guinea pig right atria to normal sinus rhythm (number of tissues converted to NSR/number of tissues tested=3/4); assay type: functional
[6] = In vitro determination of human blood elimination half-life; not determined because more than 90% of the drug was metabolized in min; assay type: ADME; conditions: whole blood
[7] = Distribution coefficient was determined; assay type: physicochemical; conditions: octanol/water
Summary of the method: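 Octanol and 0.1 M phosphate buffer at pH 7.4 were pre-saturated with each other by shaking for 16 h. About 5 mg of compound was dissolved in 10 mL buffer. A 5-mL portion was shaken with 5 mL octanol and centrifuged for 5 min. Absorbance of the aqueous phase at 280 nm was read before and after partitioning, diluted to 0.4–0.9. DC = (initial − final)/final, each × dilution factor; mean of two determinations.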

Cavia porcellus [8] = species: Cavia porcellus; experiment: Dose required to convert acetylstrophanthidin-induced arrhythmia in guinea pig right atria to normal sinus rhythm (number of tissues converted to NSR/number of tissues tested=1/3); assay type: functional
Canis familiaris [9] = experiment: In vivo determination of antiarrhythmic activity as the dose required for the production of 50% normal sinus beats in ouabain dog; assay type: functional; conditions: Canis lupus familiaris, Heart
Summary of the method: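 Dogs with ouabain-induced arrhythmia received the agent by intravenous infusion at 500 µg/kg/min. ED50 is the cumulative administered dose (mg/kg) at which 50% of beats were normal sinus beats; number of animals given.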

Canis familiaris [10] = experiment: In vivo determination of antiarrhythmic activity as the dose required for the production of 80% normal sinus beats in Harris dog; assay type: functional; conditions: Canis lupus familiaris, Heart
Summary of the method: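 Harris dog arrhythmia model with intravenous infusion at 150, 225 or 300 µg/kg/min depending on agent. Effective dose is the cumulative administered dose (mg/kg) giving 80% normal sinus beats; number of animals given.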

Cavia porcellus [11] = species: Cavia porcellus; experiment: Dose required to convert acetylstrophanthidin-induced arrhythmia in guinea pig right atria to normal sinus rhythm (number of tissues converted to NSR/number of tissues tested=8/8); assay type: functional
Cavia porcellus [12] = species: Cavia porcellus; experiment: Dose required to convert acetylstrophanthidin-induced arrhythmia in guinea pig right atria to normal sinus rhythm (number of tissues converted to NSR/number of tissues tested=6/6); assay type: functional
Cavia porcellus [13] = species: Cavia porcellus; experiment: Dose required to convert acetylstrophanthidin-induced arrhythmia in guinea pig right atria to normal sinus rhythm (number of tissues converted to NSR/number of tissues tested=5/5); assay type: functional
Cavia porcellus [14] = species: Cavia porcellus; experiment: Dose required to convert acetylstrophanthidin-induced arrhythmia in guinea pig right atria to normal sinus rhythm (number of tissues converted to NSR/number of tissues tested=1/4); assay type: functional
Cavia porcellus [15] = species: Cavia porcellus; experiment: Dose required to convert acetylstrophanthidin-induced arrhythmia in guinea pig right atria to normal sinus rhythm (number of tissues converted to NSR/number of tissues tested=2/4); assay type: functional

Row | half-life [2] | DC [7] | SMILES | ED (Cavia porcellus [3]) | further results
1 | 3.8 min |  | O=C(Cc1cc(CN2CCCC2)c(O)c(CN2CCCC2)c1)OCCN1C(=O)c2ccccc2C1=O |  | ED (Cavia porcellus [1]): 23.3 µg/mL
2 | 35.9 min |  | O=C(Cc1cc(CN2CCCC2)c(O)c(CN2CCCC2)c1)OCCc1cccs1 | 3 µg/mL | 
3 |  |  | COc1ccc2c(COC(=O)Cc3cc(CN4CCCC4)c(O)c(CN4CCCC4)c3)cc(=O)oc2c1 |  | ED (Cavia porcellus [4]): 11.7 µg/mL
4 | 9.2 min |  | O=C(Cc1cc(CN2CCCC2)c(O)c(CN2CCCC2)c1)OCc1ccc2c(c1)OCO2 |  | ED (Cavia porcellus [5]): 10.7 µg/mL
5 | 34.8 min |  | O=C(Cc1cc(CN2CCCC2)c(O)c(CN2CCCC2)c1)OCCc1ccsc1 | 6.2 µg/mL | 
6 |  | 36.3 | O=C(Cc1ccc(O)c(CN2CCCC2)c1)OCC1COc2ccccc2O1 (configuration not stated) | 1.2 µg/mL | half-life [6]: < 1 min
7 | 3.3 min |  | O=C(Cc1cc(CN2CCCC2)c(O)c(CN2CCCC2)c1)OCC1CCCCO1 (configuration not stated) |  | ED (Cavia porcellus [8]): 20 µg/mL
8 | 3.5 min | 0.73 | O=C(Cc1cc(CN2CCCC2)c(O)c(CN2CCCC2)c1)OCc1cccs1 | 5.5 µg/mL | ED50 (Canis familiaris [9]): 3.8 mg/kg; ED50 (Canis familiaris [10]): 10.5 mg/kg
9 | < 1 min | 39.5 | O=C(Cc1cccc(CN2CCCC2)c1)OCC1COc2ccccc2O1 (configuration not stated) |  | ED (Cavia porcellus [11]): 6.9 µg/mL
10 | 10.1 min |  | O=C(Cc1cc(CN2CCCC2)c(O)c(CN2CCCC2)c1)OCc1ccoc1 |  | ED (Cavia porcellus [12]): 27.5 µg/mL
11 | < 1 min | 7.1 | O=C(Cc1ccc(O)c(CN2CCN(CC(=O)N3CCCC3)CC2)c1)OCC1COc2ccccc2O1 (configuration not stated) | 22.5 µg/mL | 
12 |  | 24 | CN1CCN(Cc2cc(CC(=O)OCC3COc4ccccc4O3)ccc2O)CC1 (configuration not stated) | 2.5 µg/mL | 
13 | 16.8 min |  | O=C(Cc1cc(CN2CCCC2)c(O)c(CN2CCCC2)c1)OCCc1ccccc1 | 2.8 µg/mL | 
14 | 2.5 min |  | O=C(Cc1cc(CN2CCCC2)c(O)c(CN2CCCC2)c1)OCCOc1ccccc1 | 16.2 µg/mL | 
15 | < 1 min | 9.6 | O=C(Cc1ccc(O)c(CN2CCC(N3CCCCC3)CC2)c1)OCC1COc2ccccc2O1 (configuration not stated) |  | ED (Cavia porcellus [4]): 8.3 µg/mL
16 | < 1 min | 22.1 | O=C(Cc1ccc(CN2CCCC2)cc1)OCC1COc2ccccc2O1 (configuration not stated) | 10 µg/mL | 
17 |  | 19.2 | CCN(CC)CC(=O)Nc1c(C)cccc1C [LIDOCAINE] |  | ED50 (Canis familiaris [9]): 8.8 mg/kg; ED50 (Canis familiaris [10]): 37.5 mg/kg
18 | 7.1 min | 2.62 | O=C(Cc1cc(CN2CCCC2)c(O)c(CN2CCCC2)c1)OCC1COc2ccccc2O1 (configuration not stated) |  | ED50 (Canis familiaris [9]): 4.8 mg/kg; ED50 (Canis familiaris [10]): 14 mg/kg; ED (Cavia porcellus [13]): 7.3 µg/mL
19 | 11 min |  | O=C(Cc1cc(CN2CCCC2)c(O)c(CN2CCCC2)c1)OCc1c(F)c(F)c(F)c(F)c1F | 7.5 µg/mL | 
20 | 3.5 min |  | O=C(Cc1cc(CN2CCCC2)c(O)c(CN2CCCC2)c1)OCC1CCCO1 (configuration not stated) |  | ED (Cavia porcellus [14]): 40 µg/mL
21 | 2.5 min |  | O=C(Cc1cc(CN2CCCC2)c(O)c(CN2CCCC2)c1)OCc1ccco1 |  | ED (Cavia porcellus [13]): 29.4 µg/mL
22 | 6.2 min |  | O=C(Cc1cc(CN2CCCC2)c(O)c(CN2CCCC2)c1)OCc1ccc([N+](=O)[O-])cc1 | 5.2 µg/mL | 
23 | 2.3 min |  | O=C(Cc1cc(CN2CCCC2)c(O)c(CN2CCCC2)c1)OCC1CCc2ccccc2C1 (configuration not stated) |  | ED (Cavia porcellus [15]): 6 µg/mL
